16 compounds from PubChem BioAssay can be followed below.

A short description of experiment [1]: hit retest on RPL19A-GFP reporter strain – cell-based, S. cerevisiae, flow cytometry, cherry picks, mother/daughter gates, confirmation (AID 2270;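 active means GFP response below 50% of the DMSO control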). Conditions: 3 h, at 10 µM, stronger effect = lower value, 100 = same GFP as DMSO wells. In general terms: A flow cytometer gives signals particle by particle.
Experiment [2] is described as follows: yeast TOR pathway reporter LAP4-GFP change – cell-based, cherry picks, flow cytometry, mother/daughter gates, confirmation (AID 2271;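 active means GFP response above 150% of the DMSO control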;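 further: ratio of sample to DMSO plate mean so 100% equals DMSO level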). As to conditions: S. cerevisiae LAP4-GFP strain, 3 h, at 10 µM, stronger effect = higher value, 100 means same as DMSO control. A digest of the protocol: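 Material: Alexa Fluor 633-labelled Saccharomyces cerevisiae GFP-fusion strain, single-plex | Amount: Yeast cells seeded at OD600 of 0.2 | Buffer or medium: SC growth medium | Schedule: 3 h exposure, 30 °C | Measured by: HT flow cytometry, GFP fluorescence channel | Evaluation: % GFP response vs DMSO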

Experiment [3] is described as follows: TOR pathway reporter MEP2-GFP, retest of hits – S. cerevisiae, flow cytometry GFP, cherry picks, confirmation (AID 2272;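 active means GFP response above 150% of the DMSO control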;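 further: ratio of well signal to plate DMSO mean so 100% equals DMSO level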). As to conditions: S. cerevisiae MEP2-GFP strain, 3 h, at 10 µM, stronger effect = higher value.
A short description of experiment [4]: yeast AGP1-GFP fluorescence change, single-dose – cell-based, flow cytometry, S. cerevisiae, cherry picks, confirmation (AID 2273).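 Further: median GFP channel fluorescence over the whole cell population gate.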 As to conditions: S. cerevisiae AGP1-GFP strain, 3 h, at 10 µM.
The nature of experiment [5]: TOR pathway CIT2 reporter hit retest – S. cerevisiae, GFP fusion, cherry picks, mother/daughter gates, confirmation (AID 2274). As to conditions: S. cerevisiae CIT2-GFP strain, flow cytometry, 3 h, at 10 µM, stronger effect = higher value.
The mark [6] stands for this setting: measured here: daughter cell gate.
Setting [7] is: measured here: mother cell gate.
Setting [8] is: measured here: daughter cell gate response.
Setting [9] is: measured here: mother cell gate response.

Each structure is given as a SMILES string. Calls of active or inactive are those of the source.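 How the source made its calls, unless noted: active means GFP response above 150% of the DMSO level; inconclusive means fewer than 70 events counted for a yeast strain; inactive means the rest.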

Take `CNC(=O)c1c(O)c2cccc3c2n(c1=O)CC3`: the GFP response vs DMSO in experiment [1] is 102% (inactive); in experiment [1] (setting [6]), 99.1%; in experiment [1] (setting [7]), 103%; in experiment [3], 97.5% (inactive). Also, the GFP response relative to DMSO in experiment [2] is 94.2% (inactive); in experiment [2] (setting [8]) it was 90.7%; in experiment [2] (setting [9]) it was 94.6%. Further, the GFP response, % of DMSO was 100% (inactive) in experiment [4], 93.5% (inactive) in experiment [5], 90.9% in experiment [5] (setting [6]) and 93.3% in experiment [5] (setting [7]).

In the case of `O=C(Nc1c2c(nn1-c1ccccc1)CS(=O)C2)c1ccco1` (stereo unspecified), the GFP response vs DMSO in experiment [1] was 96.5% (inactive); in experiment [1] (setting [6]), 97.3%; in experiment [1] (setting [7]), 95%; in experiment [3], 99.3% (inactive). Also, the GFP response relative to DMSO in experiment [2] is 92.9% (inactive); in experiment [2] (setting [8]), 96%; in experiment [2] (setting [9]), 95.4%. Moreover, the GFP response, % of DMSO in experiment [4] is 100% (inactive); in experiment [5], 97.2% (inactive); in experiment [5] (setting [6]) it was 99.3%; in experiment [5] (setting [7]), 96%.

For the compound `O=C1CC(SCc2nc3ccccc3[nH]2)C(=O)N1c1ccc(F)cc1` (stereo unspecified), the GFP response vs DMSO in experiment [1] was 102% (inactive); in experiment [1] (setting [6]), 101%; in experiment [1] (setting [7]), 100%; in experiment [3], 110% (inactive). Also, the values for the GFP response relative to DMSO in experiment [2], in experiment [2] (setting [8]) and in experiment [2] (setting [9]) were 110% (inactive), 108% and 109%, respectively. In addition, the GFP response, % of DMSO in experiment [4] is 106% (inactive); in experiment [5], 108% (inactive); in experiment [5] (setting [6]), 108%; in experiment [5] (setting [7]) it was 107%.

Turning to `O=[N+]([O-])c1cccnc1S(=O)(=O)c1ccccc1`, the GFP response vs DMSO in experiment [1] is 97.6% (inactive); in experiment [1] (setting [6]), 94.7%; in experiment [1] (setting [7]), 96.2%; in experiment [3], 103% (inactive). The figures for the GFP response relative to DMSO in experiment [2], in experiment [2] (setting [8]) and in experiment [2] (setting [9]) were 114% (inactive), 110% and 112%, respectively. For the same compound, the GFP response, % of DMSO in experiment [4] is 102% (inactive); in experiment [5] it was 90.1% (inactive); in experiment [5] (setting [6]) it was 88.4%; in experiment [5] (setting [7]), 89.5%.

In the case of `COc1ccc(-c2csc(NC(=O)c3ccco3)n2)cc1`, the GFP response vs DMSO in experiment [1] was 98.4% (inactive); in experiment [1] (setting [6]), 96.7%; in experiment [1] (setting [7]), 97.8%; in experiment [3], 104% (inactive). Also, the figures for the GFP response relative to DMSO in experiment [2], in experiment [2] (setting [8]) and in experiment [2] (setting [9]) were 109% (inactive), 102% and 109%, respectively. In addition, the GFP response, % of DMSO in experiment [4] is 91.9% (inactive); in experiment [5], 99.3% (inactive); in experiment [5] (setting [6]), 100%; in experiment [5] (setting [7]), 96.8%.

Consider `O=C1CC(SCCO)C(=O)N1c1ccc(Oc2ccccc2)cc1` (stereo unspecified), for which the GFP response vs DMSO in experiment [1] is 99.7% (inactive); in experiment [1] (setting [6]), 98.7%; in experiment [1] (setting [7]) it was 101%; in experiment [3], 104% (inactive). In addition, the GFP response relative to DMSO is 103% (inactive) in experiment [2], 105% in experiment [2] (setting [8]) and 104% in experiment [2] (setting [9]). Moreover, the GFP response, % of DMSO in experiment [4] is 103% (inactive); in experiment [5], 104% (inactive); in experiment [5] (setting [6]), 101%; in experiment [5] (setting [7]), 106%.

In the case of `CCC(=O)Nc1ccc(NC(=O)c2cc3ccccc3o2)cc1`, the GFP response vs DMSO was 103% (inactive) in experiment [1], 99.3% in experiment [1] (setting [6]), 104% in experiment [1] (setting [7]) and 101% (inactive) in experiment [3]. For the same compound, the GFP response relative to DMSO was 99.5% (inactive) in experiment [2], 99.1% in experiment [2] (setting [8]) and 98.4% in experiment [2] (setting [9]). Moreover, the GFP response, % of DMSO was 101% (inactive) in experiment [4], 97.3% (inactive) in experiment [5], 95.6% in experiment [5] (setting [6]) and 96.8% in experiment [5] (setting [7]).

As for `O=C(O)c1ccc(/C=N/NC(=O)c2ccc(Br)cc2)cc1`, the GFP response vs DMSO was 102% (inactive) in experiment [1], 100% in experiment [1] (setting [6]), 102% in experiment [1] (setting [7]) and 101% (inactive) in experiment [3]. The GFP response relative to DMSO was 98.2% (inactive) in experiment [2], 95.9% in experiment [2] (setting [8]) and 98.4% in experiment [2] (setting [9]). In addition, the GFP response, % of DMSO in experiment [4] is 99.8% (inactive); in experiment [5] it was 94.4% (inactive); in experiment [5] (setting [6]) it was 93.8%; in experiment [5] (setting [7]), 94.4%.

For `CCOc1ccc(-c2nc(-c3ccc(OC)cc3)no2)cc1OCC`, the GFP response vs DMSO in experiment [1] was 101% (inactive); in experiment [1] (setting [6]) it was 101%; in experiment [1] (setting [7]), 101%; in experiment [3], 102% (inactive). Moreover, the GFP response relative to DMSO is 94.2% (inactive) in experiment [2], 92.2% in experiment [2] (setting [8]) and 93.6% in experiment [2] (setting [9]). In addition, the GFP response, % of DMSO in experiment [4] is 96% (inactive); in experiment [5], 99.3% (inactive); in experiment [5] (setting [6]) it was 100%; in experiment [5] (setting [7]), 99.1%.

On to `Cc1ccc(NC(=S)NCC23C=CC(O2)C2C(=O)N(c4ccc(C)cc4)C(=O)C23)cc1` (stereo unspecified), for which the GFP response vs DMSO is 102% (inactive) in experiment [1], 101% in experiment [1] (setting [6]), 102% in experiment [1] (setting [7]) and 104% (inactive) in experiment [3]. Moreover, the GFP response relative to DMSO is 105% (inactive) in experiment [2], 105% in experiment [2] (setting [8]) and 106% in experiment [2] (setting [9]). The GFP response, % of DMSO in experiment [4] is 98.9% (inactive); in experiment [5], 100% (inactive); in experiment [5] (setting [6]), 98.1%; in experiment [5] (setting [7]), 101%.

On to `CCNC(=O)/C(C#N)=C/c1c(N2CCOCC2)nc2ccccn2c1=O`, for which the GFP response vs DMSO in experiment [1] was 96.9% (inactive); in experiment [1] (setting [6]), 99.3%; in experiment [1] (setting [7]), 95.4%; in experiment [3], 103% (inactive). Moreover, the GFP response relative to DMSO was 102% (inactive) in experiment [2], 101% in experiment [2] (setting [8]) and 104% in experiment [2] (setting [9]). Besides, the GFP response, % of DMSO in experiment [4] was 102% (inactive); in experiment [5] it was 100% (inactive); in experiment [5] (setting [6]), 101%; in experiment [5] (setting [7]), 99.3%.

For `N#C/C(=C\c1c(N(Cc2ccccc2)Cc2ccccc2)nc2ccccn2c1=O)C(N)=O`, the GFP response vs DMSO is 98.4% (inactive) in experiment [1], 99.2% in experiment [1] (setting [6]), 98.2% in experiment [1] (setting [7]) and 102% (inactive) in experiment [3]. Besides, the GFP response relative to DMSO in experiment [2] is 99.8% (inactive); in experiment [2] (setting [8]), 97.2%; in experiment [2] (setting [9]), 102%. Besides, the GFP response, % of DMSO in experiment [4] is 104% (inactive); in experiment [5] it was 106% (inactive); in experiment [5] (setting [6]), 101%; in experiment [5] (setting [7]) it was 109%.

Take `Cc1cc(-n2nc(C)cc2C)n2ncc(-c3ccccc3)c2n1`: the GFP response vs DMSO in experiment [1] was 105% (inactive); in experiment [1] (setting [6]), 101%; in experiment [1] (setting [7]), 106%; in experiment [3], 103% (inactive). The GFP response relative to DMSO is 95.7% (inactive) in experiment [2], 95.9% in experiment [2] (setting [8]) and 96.2% in experiment [2] (setting [9]). Moreover, the GFP response, % of DMSO was 102% (inactive) in experiment [4], 97.3% (inactive) in experiment [5], 95.6% in experiment [5] (setting [6]) and 98.1% in experiment [5] (setting [7]).

As for `Oc1c(Br)cc(Br)cc1C=Nc1ccc2c(c1)OCO2`, the GFP response vs DMSO in experiment [1] was 98.2% (inactive); in experiment [1] (setting [6]), 88.5%; in experiment [1] (setting [7]), 98.5%; in experiment [3], 110% (inactive). In addition, the results for the GFP response relative to DMSO in experiment [2], in experiment [2] (setting [8]) and in experiment [2] (setting [9]) were 190% (active), 114% and 174%, respectively. Besides, the GFP response, % of DMSO in experiment [4] was 99.3% (inactive); in experiment [5], 97.8% (inactive); in experiment [5] (setting [6]), 98.3%; in experiment [5] (setting [7]) it was 91%.

Turning to `COc1ccccc1N=Nc1ccc(O)c2ncccc12`, the GFP response vs DMSO was 104% (inactive) in experiment [1], 101% in experiment [1] (setting [6]), 101% in experiment [1] (setting [7]) and 132% (inactive) in experiment [3]. Besides, the GFP response relative to DMSO in experiment [2] was 235% (active); in experiment [2] (setting [8]), 203%; in experiment [2] (setting [9]) it was 223%. Moreover, the GFP response, % of DMSO in experiment [4] is 115% (inactive); in experiment [5] it was 158% (active); in experiment [5] (setting [6]), 126%; in experiment [5] (setting [7]) it was 161%.

As for `Clc1ccc(OCCn2cnc3ccccc32)c(Cl)c1`, the GFP response vs DMSO in experiment [1] is 87.5% (inactive); in experiment [1] (setting [6]) it was 82.3%; in experiment [1] (setting [7]), 89.4%; in experiment [3], 89.9% (inactive). Also, the GFP response relative to DMSO is 134% (inactive) in experiment [2], 123% in experiment [2] (setting [8]) and 142% in experiment [2] (setting [9]). For the same compound, the GFP response, % of DMSO in experiment [4] was 92.7% (inactive); in experiment [5], 82.6% (inactive); in experiment [5] (setting [6]) it was 80.7%; in experiment [5] (setting [7]), 84.3%.
